{"source": "paper PMC7980362", "about": "(Proceedings of the National Academy of Sciences of the …, 2021)", "key": {"[1]": {"system": "LPETG and GGG substrates", "details": "cited from earlier work"}, "[2]": {"system": "M. mazei Connectase", "test": "Time course of the Connectase reaction with one primary substrate", "type": "biochemical", "details": "0.9 µM M. mazei Connectase, 3.7 µM Ub-(5)KDPGA(10), 37 °C", "in_short": "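M. mazei Connectase-His6 incubated with His6-Ub-(5)KDPGA(10) primary substrate only, no secondary substrate. Buffer: 50 mM acetate/MES/Hepes, 150 mM NaCl, 50 mM KCl, 5 mM TCEP, pH 7.0. Time points were stopped with 2% SDS and run on Coomassie-stained 12% gels.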"}, "[3]": {"system": "ubiquitin ligation substrates (Ub-(5)KDPGA(15)/PGA(15)-Ub; Ub-[…]/GGG-Ub)", "type": "biochemical"}, "[4]": {"system": "Ub-(5)KDPGA(15) and PGA(15)-Ub substrates", "test": "Reaction rates of M. mazei Connectase at different temperatures", "type": "biochemical", "in_short": "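His6-Ub-(5)KDPGA(15) and PGA(15)-Ub-His6, each 6.25 µM, incubated with M. mazei Connectase-His6 at 400× lower concentration, at 25 °C, 37 °C or 50 °C. Buffer: 50 mM acetate/MES/Hepes, 150 mM NaCl, 50 mM KCl, 5 mM TCEP, pH 7.0. Time points were stopped with 2% SDS and run on Coomassie-stained 12% gels. Bands were quantified to give rates.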"}}, "note": "Read-outs that look alike come from different tables or passages of the source.", "data": [{"molecule": "SrtA: S. aureus Sortase A without membrane anchor, reference ligase (protein) MRGSHHHHHHGSQAKPQIPKDKSKVAGYIEIPDADIKEPVYPGPATPEQLNRGVSFAEENESLDDQNISIAGHTFIDRPNYQFTNLKAAKKGSMVYFKVGNETRKYKMTSIRDVKPTDVEVLDEQKGKDKQLTLITCDDYNEKTGVWEKRKIFVATEVK", "values": [{"measurement": "kcat Ligation/kcat Hydrolysis", "setting": "[1]", "value": "≈ 3.3"}]}, {"molecule": "Ub-(5)KDPGA(10): C. subterraneum ubiquitin fused C-terminally to M. mazei MtrA residues 148 to 167 (protein) MHHHHHHGSMKIKIVPAVGGGSPLELEVAPNATVGAVRTKVCAMKKLPPDTTRLTYKGRALKDTETLESLGVADGDKFVLITRTVGGRELASKDPGAFDADPLVVEI", "values": [{"measurement": "fraction of substrate modified (conjugate with Connectase) at any time", "setting": "[2]", "value": "~7", "unit": "%"}]}, {"molecule": "SrtA5*: evolved SrtA pentamutant with significantly increased activity (protein) MQAKPQIPKDKSKVAGYIEIPDADIKEPVYPGPATREQLNRGVSFAEENESLDDQNISIAGHTFIDRPNYQFTNLKAAKKGSMVYFKVGNETRKYKMTSIRNVKPTAVEVLDEQKGKDKQLTLITCDDYNEETGVWETRKIFVATEVKLEHHHHHH", "values": [{"measurement": "ligase activity of SrtA5* compared with SrtA", "setting": "[3]; Ub-GGSLPETGGG and GGG-Ub substrates, 37 °C", "value": "~100", "unit": "x"}, {"measurement": "Km", "setting": "[1]; read-out: KM GGG", "value": 4700, "unit": "µM"}, {"measurement": "Km", "setting": "[1]; read-out: KM LPETG", "value": 170, "unit": "µM"}]}, {"molecule": "M. mazei Connectase: sequence-specific protein ligase, monomeric homolog of 20S proteasome subunits from Methanosarcina mazei (protein, left off: Strep, C-terminal, kept) MTLVIAFIGKNGAVMAGDMREITFEGEKPDREKLEKELYSGSIVTDEEMQKKAEEFGVKITVADCKEKVSERNGVLVGEVSSAEGGVVKKRRLYASAGNFAIAELINTEMTLTSQGKGSNFIAFGNEFTKQVANKCFKDNWTKKSNLQDAVKILILCMETVARKTASVSKQFMIVQTASNADVLKVVEKDRNC", "values": [{"measurement": "ligase activity of Connectase relative to optimized SrtA5*", "setting": "[3]; 100 µM substrates each, Connectase 50 °C, Sortase 37 °C", "value": "> 40", "unit": "x"}, {"measurement": "ligation yield", "setting": "[3]; protein-protein ligation of two ubiquitin molecules, equimolar substrates", "value": "~50", "unit": "%"}, {"measurement": "temperature of maximum activity", "setting": "[4]", "value": 50, "unit": "°C"}]}]}
